FXIIa inh: factor XIIa (human) inhibition; purified FXIIa, Boc-QGR-AMC fluorogenic substrate, 2 h; inhibition, % at 5 µM; hit rate 0.3% among 220,000; P00748; in the data active means inhibition above about 40%;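 further: 0% = enzyme with no compound and 100% = blank without enzyme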
Thrombin inh: inhibitors of human thrombin; AID 1046; P00734; alpha-thrombin, Boc-VPR-AMC fluorogenic substrate cleavage; hit rate 0.26% among 220,000; inhibition, % at 5 µM;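 active means inhibition at or above 40%; inactive means inhibition below 40%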;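 further: 0% = enzyme with no compound and 100% = wells without enzyme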
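System: human alpha-thrombin protein; Compound dosing: one concentration per compound, 5 µM, with 0.2% DMSO; Timing: reaction at room temperature; Technique: AMC fluorescence, 355/460 nm; Controls: enzyme without compound as high, wells lacking enzyme as low.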
FXIa inh 1536: factor XIa (human) inhibition | P03951 | purified FXIa, Boc-Glu-Ala-Arg-AMC fluorogenic substrate | inhibition, % at 5 µM | hit rate 0.14% among 220,000 | AID 798;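 active means inhibition of at least 40%; inactive means inhibition below 40%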;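 further: fluorescence of freed AMC excited at 355 nm; 0% = enzyme without compound and 100% = no enzyme blank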
m-calpain inh: calpain II (pig) inhibition; hit rate 0.37% among 220,000; inhibition, % at 16 µM; purified calpain II, fluorogenic peptide substrate, 30 min; AID 1236;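 active means inhibition above about 50%, limit read from the data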
KLK5 inh: kallikrein 5 (human) inhibition. recombinant hK5, fluorogenic AMC substrate cleavage. hit rate 0.59% among 210,000. Q9Y337. inhibition, % at 5 µM;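 active means inhibition of 40% or more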;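 further: 0% = enzyme controls without compound and 100% = no-enzyme blanks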
Target sequence (Q9Y337 67-293 limits assumed): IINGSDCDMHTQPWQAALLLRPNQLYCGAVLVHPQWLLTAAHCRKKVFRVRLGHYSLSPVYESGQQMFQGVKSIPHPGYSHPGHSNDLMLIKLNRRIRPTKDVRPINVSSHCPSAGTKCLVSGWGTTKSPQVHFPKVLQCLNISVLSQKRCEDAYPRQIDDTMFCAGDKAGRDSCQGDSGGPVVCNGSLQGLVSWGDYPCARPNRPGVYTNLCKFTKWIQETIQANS
* hit, by the source's call; . = no result given. The list is not random: actives were taken first. Their share in the collection is about 1.4%.

SMILES	FXIIa inh	Thrombin inh	FXIa inh 1536	m-calpain inh	KLK5 inh
COc1cc(/C=N/NC(=O)c2ccc(O)cc2)ccc1OCC(=O)N1CC(C)OC(C)C1 (stereo unspecified)	8	6	3	-12	4
Cn1c(NCC(O)CO)nc2c1c(=O)n(Cc1ccc(Cl)c(Cl)c1)c(=O)n2C (stereo unspecified)	19	9	2	-15	1
COc1ccc(CNC(=O)C2=CCN(S(=O)(=O)c3ccc(C)cc3)CC2)cc1	6	-6	-1	22	2
O=C(O)CCC(=O)N1N=C(c2ccccc2)CC1c1cccs1 (stereo unspecified)	10	2	4	11	3
COc1cc(NC(=O)CSc2cc(C)c3cc(C)cc(C)c3n2)c(C(=O)O)cc1OC	8	0	-1	-9	5
CN(C)CCNC(=O)CNC(=S)N(Cc1ccccc1)Cc1ccccc1F	5	-8	-2	38	-5
O=C(Oc1ccc2c(-c3ccccc3)cc(=O)oc2c1)C1CCCCC1	8	-10	4	56*	-12
COc1cccc(C(=O)Nc2cccc(-c3nnc(-c4ccco4)o3)c2)c1	12	1	0	56*	-1
CN(Cc1ccon1)Cc1cn(C)nc1-c1cccc(Cl)c1	23	23	31	15	58*
COC(=O)c1sc(N2C(=O)C(O)=C(C(=O)c3ccc(C)o3)C2c2ccc(F)cc2)nc1C (stereo unspecified)	6	20	23	-100	51*
COc1cc(/C=C2\SC(=O)N(c3cccc(Cl)c3)C2=O)cc([N+](=O)[O-])c1O	12	0	6	66*	9
C/C(Cc1ccccc1)=N\NC(=O)CNC(=O)c1cccc(Cl)c1	-3	4	8	9	-1
Cn1c(-c2ccccc2)cnc1SCC(N)=O	59*	-1	10	13	3
Cc1cc(C(=O)COC(=O)c2ccc[nH]c2=O)c(C)n1CCc1ccc(F)cc1	29	.	24	22	44*
O=C(NC(=S)NCCc1ccccn1)c1ccco1	.	-6	-7	-8	-5
Cc1ccc(NS(=O)(=O)c2ccc(C(=O)OCC(=O)NCC3CCCO3)cc2)cc1 (stereo unspecified)	8	-12	-4	-12	-1
Cc1cc(NC(=O)COc2nnc(-c3ccccc3)c3ccccc23)no1	23	13	7	17	58*
CC(=O)c1c(NCc2ccccc2)nc(=O)n(-c2ccccc2)c1C	11	11	2	19	70*
COc1ccc(S(=O)(=O)n2nc(OC(=O)c3ccccc3)cc2N)cc1	23	4	35	11	51*
COCc1cc(C)nc(N/N=C/c2ccc(Cl)c(Cl)c2)c1C#N	8	0	5	44	-10
CC(=O)c1sc(=S)n(-c2ccccc2)c1C	23	14	11	18	13
Cc1cccc(C(=O)NC2=NCCS2)c1	14	1	0	-20	3
C=CCNc1nc(NC(C)(C)CO)nc(OCC)n1	8	-3	-4	-8	-4
C=CCNc1oc(-c2ccc(OCC)cc2)nc1C#N	-5	-8	-8	-229	-3
Brc1ccc(CSc2nnc(Cc3c[nH]c4ccccc34)o2)cc1	-1	-7	-7	70*	-19
SMILES	FXIIa inh	Thrombin inh	FXIa inh 1536	m-calpain inh	KLK5 inh
Cc1cnc(C(=O)Nc2nnc(C(C)C)s2)cn1	14	0	11	-50	-36
Cn1c(/C(C#N)=C/C2CC=CCC2)nc2ccccc21 (stereo unspecified)	6	7	3	11	47*
CCCc1nnc(SCC(=O)N2CCCC2)n1CC1CCCO1 (stereo unspecified)	4	0	-3	-19	-9
COc1cccc(CNC(=O)CNC(=S)N(Cc2ccccc2)Cc2ccccc2F)c1	5	3	1	54*	-11
O=C1NC(=S)S/C1=C\c1cc2ccccc2nc1N1CCCCC1	3	0	-7	56*	-3
Cc1cc(C)c(COc2ccc(/C=N/n3c(C)n[nH]c3=S)cc2)c(C)c1	11	-4	10	-6	-21
O=C(CCNC(=O)Cn1ccc2ccccc2c1=O)NCc1ccc(F)cc1Cl	5	-4	-4	7	1
Clc1ccc(CON/C=N/c2ncnc3sccc23)cc1	13	24	8	15	78*
COc1ccccc1C(=O)NNC(=O)c1ccc(F)cc1	9	18	3	26	61*
CCOC(=O)c1c(O)c2cc(Cl)ccc2n(CC)c1=O	50*	34	32	13	27
COC(=O)c1ccccc1OCCCN(C)C	3	-2	-5	15	-5
COc1cc(-c2nnco2)cc(OC)c1OC	47*	-2	34	17	38
NNC(=O)c1cccc(Cn2cc(Br)c([N+](=O)[O-])n2)c1	6	-2	1	-4	1
CCOC(=O)c1cc(-c2ccc(OC)cc2)nc2c1c(C)nn2CCC(N)=S	3	-8	0	-42	-1
CSc1ccccc1C(=O)C1CCCN(S(=O)(=O)N(C)C)C1 (stereo unspecified)	102*	13	33	24	39
O=C(Nc1ccccc1)c1cccc(-c2nnc(-c3ccccc3)o2)c1	4	-1	-3	-7	-4
CC(N=Cc1cc([N+](=O)[O-])ccc1O)c1ccccc1 (stereo unspecified)	8	-5	17	-16	0
Cc1cc(C)cc(NC(=O)c2ccc([N+](=O)[O-])o2)c1	32	24	70*	27	30
COc1cc(CNCCc2ccccc2)cc(Cl)c1OCc1ccccc1	6	-3	-4	3	-9
N#Cc1sc2nc(-c3ccccc3)cc(C(F)(F)F)c2c1N	23	50*	26	-48	24
CC(=O)NC1C(=O)N(C)c2ccc(Br)cc21 (stereo unspecified)	21	15	16	5	45*
Cc1cnc(C(=O)OCC(=O)NCc2ccc3c(c2)OCO3)cn1	5	-6	-5	-42	-21
FC(F)(F)c1nnc2ccc(NCc3cccnc3)nn12	2	-10	-2	-8	0
CCc1ccc(C(=O)COC(=O)CNC(=O)c2ccc(N3C(=O)c4ccccc4C3=O)cc2)cc1	27	4	4	18	44*
